# Test results: ChEMBL document CHEMBL2429859, “Inhibiting aberrant signal transducer and activator of transcription protein activation with tetrapodal, small molecule Src homology 2 domain binders: promising agents against multiple myeloma” (J Med Chem, 2013)
# Activity calls are given as the source filed them. No cut-off for these calls is given here.
# Columns and labels:
# [1] = Cytotoxicity against CD138-positive BMNC isolated from multiple myeloma patient assessed as cell viability at 20 uM; assay type: functional; details: Homo sapiens, read-out: Activity
# Outline: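 Bone marrow mononuclear cells were isolated by Ficoll-Paque separation from 6 myeloma patient aspirates, cultured, and treated with compound. Cells were stained for CD138 and Annexin V, and the decrease in CD138+ (myeloma) and CD138- (non-myeloma) populations was reported.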
# [2] = biological target: T1, Tyrosine-protein kinase JAK3 (Homo sapiens) (UniProt P52333); assay: Inhibition of JAK3 JH1 domain (unknown origin) assessed as residual activity at 5 uM relative to control
# T1 sequence (whole entry): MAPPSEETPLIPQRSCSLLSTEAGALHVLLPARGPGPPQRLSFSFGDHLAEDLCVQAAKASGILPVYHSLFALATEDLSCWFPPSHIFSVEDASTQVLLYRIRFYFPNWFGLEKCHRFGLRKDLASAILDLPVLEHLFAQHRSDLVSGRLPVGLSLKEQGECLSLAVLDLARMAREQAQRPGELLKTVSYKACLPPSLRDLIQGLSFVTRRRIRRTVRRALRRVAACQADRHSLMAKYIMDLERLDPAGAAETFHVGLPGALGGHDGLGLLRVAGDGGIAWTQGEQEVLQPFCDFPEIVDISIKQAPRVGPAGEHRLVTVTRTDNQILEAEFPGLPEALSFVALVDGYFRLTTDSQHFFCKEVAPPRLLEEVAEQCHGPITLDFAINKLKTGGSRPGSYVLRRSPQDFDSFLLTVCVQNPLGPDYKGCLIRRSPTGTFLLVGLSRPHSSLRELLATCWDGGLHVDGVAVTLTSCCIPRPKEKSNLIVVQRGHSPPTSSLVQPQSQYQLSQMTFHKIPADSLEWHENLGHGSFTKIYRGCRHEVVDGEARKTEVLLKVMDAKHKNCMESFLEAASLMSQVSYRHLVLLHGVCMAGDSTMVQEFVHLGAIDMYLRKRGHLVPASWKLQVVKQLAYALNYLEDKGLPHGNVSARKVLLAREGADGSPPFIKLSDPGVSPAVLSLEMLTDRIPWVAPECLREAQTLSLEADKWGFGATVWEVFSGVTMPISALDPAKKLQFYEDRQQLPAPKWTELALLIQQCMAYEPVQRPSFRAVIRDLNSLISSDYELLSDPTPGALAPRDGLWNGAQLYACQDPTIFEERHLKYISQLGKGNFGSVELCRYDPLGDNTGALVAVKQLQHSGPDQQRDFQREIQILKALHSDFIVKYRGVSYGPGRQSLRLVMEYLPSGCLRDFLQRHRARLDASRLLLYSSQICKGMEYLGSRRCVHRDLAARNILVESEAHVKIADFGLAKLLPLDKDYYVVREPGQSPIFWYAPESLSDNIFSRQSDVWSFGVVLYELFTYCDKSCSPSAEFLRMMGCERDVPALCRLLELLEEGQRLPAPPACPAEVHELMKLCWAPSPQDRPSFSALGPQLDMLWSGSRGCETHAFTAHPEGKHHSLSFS
# Outline: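 Kinase profiling used a KinomeScan at 5 µM across 132 kinases, including 37 with SH2 domains.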
# JJN-3 = assay: Induction of apoptosis in human JJN-3 cells assessed as induction of PARP cleavage at 5 to 10 uM by Western blot analysis; assay type: functional, cell-based
# Outline: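 Treated cells were washed in cold PBS and lysed 30 min on ice in Tris-HCl pH 7.4/NaCl/EDTA/1% NP-40 with PMSF, vanadate and protease inhibitors. Lysates were Bradford-normalized, and 10-30 µg protein was run on 7-10% SDS-PAGE and transferred to PVDF. Blots were blocked in 5% BSA/TBST, probed overnight at 4 °C, then with HRP secondary, and detected by ECL.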
# XG6 = assay: Cytotoxicity against human XG6 cells assessed as cell viability at 7.5 uM after 72 hrs by MTT assay; assay type: functional, cell-based
# Outline: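 Myeloma lines were seeded at 1-3 x 10^4 cells per well onto compound or vehicle, in triplicate, and cultured 72 h at 37 °C in 5% CO2. Viability was measured colorimetrically by MTT assay relative to DMSO control. EC50 was fitted to a standard dose-response curve where applicable.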
Activity [2],Structure (SMILES),viability at 20 µM [1],Activity (JJN-3),Activity (XG6)
84%,Cc1ccc(S(=O)(=O)N(CC(=O)N(Cc2ccc(C3CCCCC3)cc2)c2ccc(C(=O)O)c(O)c2)Cc2ccccc2C(F)(F)F)cc1,> 50%,–,–
–,O=C(O)c1ccc(N(Cc2ccc(C3CCCCC3)cc2)C(=O)CN(Cc2ccccc2C(F)(F)F)S(=O)(=O)c2c(F)c(F)c(F)c(F)c2F)cc1O,–,Active,Active
